Source: publication PMC11665415 (Neurobiology of Pain, 2024)
“Also recorded” adds a separate entry of the source. Like-named read-outs stand apart in the source and are kept apart here.

Experiments:
[1] = test system: voltage-gated sodium channels; type: cell-based, rat; details: for Effect on density of sodium currents: acute application
[2] = test system: voltage-gated calcium channels; type: cell-based, rat
potassium channels = assay: Whole-cell patch-clamp recordings of total potassium currents; type: cell-based, rat
Summary of the method: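 Rat DRG neurons cultured in medium with 10 % FBS and 15 ng/ml NGF, on poly-D-lysine/laminin-coated coverslips at 37 °C, 5 % CO₂, and used within 24 h. Whole-cell patch clamp with test compound (10 µM) or 0.1 % DMSO in the external solution. Current density–voltage and peak current density (pA/pF) given as mean ± SEM.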

[3] = Snapshot/standard pharmacokinetics in CD-1 mice; type: in vivo, mouse; details: for half-life: male, CD-1, mouse, plasma
[4] = Snapshot pharmacokinetics in Balb/C mice; type: in vivo, mouse; details: 10 or 30 mg/kg IP or PO, up to five hours after dosing
[5] = test system: SNI-induced mechanical allodynia; assay: Spared nerve injury; type: in vivo, mouse
Summary of the method: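 On day 28 after spared nerve injury, 50 % paw withdrawal threshold measured by von Frey up-down method, at baseline and from 0 to 6 h after a single IP injection. Doses: 3, 10 and 30 mg/kg in males; 30 mg/kg in females; vehicle 30 % DMSO. AUC over 0–6 h. n = 8. Two-way ANOVA with Tukey; one-way ANOVA with Dunnett.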

[6] = test system: SNI-induced cold allodynia; assay: Spared nerve injury; type: in vivo, mouse; details: for SNI-induced cold allodynia, AUC between 0 and 6 h: day 28 post-SNI
[7] = test system: capsaicin-induced mechanical allodynia; assay: Capsaicin pain model, mechanical allodynia; type: in vivo, mouse; details: 30 mg/kg IP
Summary of the method: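 Mice got intraplantar capsaicin (12 µg in 10 µL; vehicle 80 % saline, 10 % ethanol, 10 % Tween80) in the left footpad under isoflurane. One h later: single IP dose of test compound at 30 mg/kg or vehicle (30 % DMSO). 50 % paw withdrawal threshold by von Frey up-down method, baseline then 0–4 h post-dose. AUC over 0–4 h. n = 8 per sex. Two-way ANOVA with Tukey; one-way ANOVA with Dunnett for AUC.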

naïve mice [8] = assay: Mechanical and cold sensitivity in naïve mice; type: in vivo, mouse; details: male and female naïve mice, 30 mg/kg IP
Summary of the method: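 Naïve male and female mice got test compound at 30 mg/kg IP in 30 % DMSO, with a 1 h wait before testing. Mechanical sensitivity measured with von Frey filaments by the up-down method. Cold sensitivity measured by applying an acetone drop to the hind paw.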

naïve mice [9] = assay: Rotarod test of motor coordination in naïve mice; type: in vivo, mouse; details: male and female naïve mice, 30 mg/kg IP
Summary of the method: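 Naïve male and female mice received test compound at 30 mg/kg IP, dissolved in 30 % DMSO. Motor coordination measured on the rotarod. A mouse that fell was placed back on the cylinder and the session continued.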

PIKfyve = details: 403 wild-type human kinases; ref Drewry et al., 2022; cited from earlier work
viral entry = details: 1 µM, multiple cell types; ref Drewry et al., 2022; cited from earlier work
SH-SY5Y cells = SH-SY5Y cells treated at 5 µM; ref Drewry et al., 2022; cited from earlier work

CN(C)CC#Cc1ccc2[nH]c3c(c2c1)-c1nc(N)ncc1CCC3 [SGC-PIKFYVE-1]
Voltage-dependence of activation ([1]; 10 µM, compared to the vehicle): remained unchanged | Hyperpolarizing shift in the voltage-dependence of inactivation ([1]; 10 µM, vs vehicle): 4 mV | Activation k ([1]; SGC-PIKFYVE-1 1 µM, DMSO control 4.93 ± 0.44): 6.54 ± 0.66 | Fast inactivation k ([1]; SGC-PIKFYVE-1 1 µM, DMSO control −13.64 ± 1.53): −14.49 ± 1.69 | Activation V0.5 (mV) ([1]; SGC-PIKFYVE-1 1 µM, DMSO control −21.776 ± 0.50): −21.09 ± 0.74 mV | Fast inactivation V0.5 (mV) ([1]; SGC-PIKFYVE-1 1 µM, DMSO control −53.6 ± 1.56): −51.69 ± 1.67 mV | Activation k ([1]; SGC-PIKFYVE-1 10 µM, ProTxII set (Fig. 1), DMSO control 4.25 ± 0.42): 4.89 ± 0.56 | Fast inactivation k ([1]; SGC-PIKFYVE-1 10 µM, ProTxII set (Fig. 1), DMSO control −11.11 ± 0.74): −10.32 ± 0.73 | Activation V0.5 (mV) ([1]; SGC-PIKFYVE-1 10 µM, ProTxII set (Fig. 1), DMSO control −20.48 ± 0.48): −20.11 ± 0.63 mV | Fast inactivation V0.5 (mV) ([1]; SGC-PIKFYVE-1 10 µM, ProTxII set (Fig. 1), DMSO control −47.42 ± 0.79): −51.51 ± 0.79 mV | IV curve Peak/density (pA/pF) ([1]; SGC-PIKFYVE-1 10 µM, ProTxII set (Fig. 1), DMSO control −533.2 ± 42.99): −348.7 ± 38.42 pA/pF | Activation k ([1]; SGC-PIKFYVE-1 10 µM, VX-548 set (Fig. 2), DMSO control 3.70 ± 0.39): 3.73 ± 0.47 | Fast inactivation k ([1]; SGC-PIKFYVE-1 10 µM, VX-548 set (Fig. 2), DMSO control −12.25 ± 1.08): −10.25 ± 1.63 | Activation V0.5 (mV) ([1]; SGC-PIKFYVE-1 10 µM, VX-548 set (Fig. 2), DMSO control −24.61 ± 0.44): −20.18 ± 0.55 mV | Fast inactivation V0.5 (mV) ([1]; SGC-PIKFYVE-1 10 µM, VX-548 set (Fig. 2), DMSO control −52.39 ± 1.14): −58.85 ± 1.79 mV | IV curve Peak/density (pA/pF) ([1]; SGC-PIKFYVE-1 10 µM, VX-548 set (Fig. 2), DMSO control −358.2 ± 32.87): −189.7 ± 47.11 pA/pF | Effect on density of sodium currents ([1]; 1 µM): but not at 1 µM | Effect on density of sodium currents ([1]; 10 µM): decrease in the density of sodium currents | Calcium current density and peak current ([2]; 10 µM, vs 0.1 % DMSO): unaffected | Fast inactivation k ([2]; total calcium currents, SGC-PIKFYVE-1 10 µM, DMSO control 0.99 ± 0.01): 0.98 ± 0.02 | Activation k ([2]; total calcium currents, SGC-PIKFYVE-1 10 µM, DMSO control 5.99 ± 0.64): 5.73 ± 0.58 | Activation V0.5 (mV) ([2]; total calcium currents, SGC-PIKFYVE-1 10 µM, DMSO control −4.68 ± 0.73): −4.31 ± 0.67 mV | Fast inactivation V0.5 (mV) ([2]; total calcium currents, SGC-PIKFYVE-1 10 µM, DMSO control −36.91 ± 0.73): −34.76 ± 1.79 mV | IV curve Peak/density (pA/pF) ([2]; total calcium currents, SGC-PIKFYVE-1 10 µM, DMSO control −107.71 ± 14.20): −113.06 ± 13.24 pA/pF | IK+ current or peak densities (potassium channels; acute treatment, 10 μM, vs 0.1 % DMSO): did not alter | IV curve Peak/density (pA/pF) (potassium channels; total potassium currents, SGC-PIKFYVE-1 10 µM, DMSO control 184.90 ± 17.17): 213.92 ± 21.52 pA/pF | Oral bioavailability and in vivo stability (snapshot PK) ([3]; CD-1 mice, 10 mg/kg IP or PO, five-hour time course): exhibited oral bioavailability and remained relatively stable in vivo | Detectability in plasma over twenty-four hours ([3]; CD-1 mice, 10 mg/kg IP or PO, no time points between 8 and 24 h): no longer detectable after eight hours | Adverse effects / tolerability ([3]; CD-1 mice, 30 mg/kg): did not induce any adverse effects; also recorded: well tolerated | Detectability in plasma over twenty-four hours ([3]; CD-1 mice, 30 mg/kg IP or PO): not detectable after eight hours | Plasma concentration relative to cellular affinity for PIKfyve ([3]; CD-1 mice, 30 mg/kg twice daily (BID) IP or PO): well above its cellular affinity for PIKfyve | half-life ([3]; ip): ~3.5 h | half-life ([3]; po, 30 mg/kg): 3.5 h | Plasma concentration relative to cellular affinity for PIKfyve [4]: maintained well above the cellular affinity for PIKfyve | SNI-induced tactile allodynia ([5]; female mice, 30 mg/kg IP): reduced SNI-induced tactile | Antiallodynic effect (AUC 0-6 h), dose dependence ([5]; male neuropathic mice, 3, 10 and 30 mg/kg IP): dose-dependent | Paw mechanical withdrawal threshold ([5]; male neuropathic mice, single IP injection 30 mg/kg, day 28 post-SNI): increase of the paw mechanical withdrawal threshold for four hours | SNI-induced cold allodynia ([6]; female mice, 30 mg/kg IP): reduced | SNI-induced cold allodynia, AUC between 0 and 6 h ([6]; female mice, 30 mg/kg IP): reversed SNI-induced cold allodynia | SNI-induced cold allodynia, AUC between 0 and 6 h ([6]; male mice, 30 mg/kg IP): reversed SNI-induced cold allodynia | SNI-induced cold allodynia ([6]; male mice, 3, 10 and 30 mg/kg IP): reduced SNI-induced cold allodynia for six hours in a dose-dependent manner | Capsaicin-induced nociceptive behaviors ([7]; female mice): able to reduce the nociceptive behaviors | Duration of reduction of capsaicin-induced allodynia ([7]; male mice, 1 h after intraplantar capsaicin): 2 h | Mechanical and cold sensitivity (naïve mice [8]): did not induce changes | Motor coordination (rotarod) (naïve mice [9]): did not induce changes | Kinome selectivity (PIKfyve): highly selective for PIKfyve | Viral entry (viral entry): inhibited viral entry | Lysosomal homeostasis (SH-SY5Y cells): impacted lysosomal homeostasis

COc1c([C@H]2[C@H](C(=O)Nc3ccnc(C(N)=O)c3)O[C@@](C)(C(F)(F)F)[C@H]2C)ccc(F)c1F [VX-548, reference compound]
Activation k ([1]; VX-548 5 nM, DMSO control 3.70 ± 0.39): 6.18 ± 0.88 | Fast inactivation k ([1]; VX-548 5 nM, DMSO control −12.25 ± 1.08): −9.98 ± 0.99 | Activation V0.5 (mV) ([1]; VX-548 5 nM, DMSO control −24.61 ± 0.44): −19.51 ± 0.98 mV | Fast inactivation V0.5 (mV) ([1]; VX-548 5 nM, DMSO control −52.39 ± 1.14): −59.85 ± 1.10 mV | IV curve Peak/density (pA/pF) ([1]; VX-548 5 nM, DMSO control −358.2 ± 32.87): −200.5 ± 35.37 pA/pF

ProTxII [reference compound]
Activation k ([1]; ProTxII 5 nM, DMSO control 4.25 ± 0.42): 4.17 ± 0.49 | Fast inactivation k ([1]; ProTxII 5 nM, DMSO control −11.11 ± 0.74): −11.11 ± 1.15 | Activation V0.5 (mV) ([1]; ProTxII 5 nM, DMSO control −20.48 ± 0.48): −14.89 ± 0.57 mV | Fast inactivation V0.5 (mV) ([1]; ProTxII 5 nM, DMSO control −47.42 ± 0.79): −53.17 ± 1.24 mV | IV curve Peak/density (pA/pF) ([1]; ProTxII 5 nM, DMSO control −533.2 ± 42.99): −207.3 ± 57.12 pA/pF

Cc1cccc(/C=N/Nc2cc(N3CCOCC3)nc(OCCc3ccccn3)n2)c1 [apilimod, reference compound]
Lysosomal homeostasis (SH-SY5Y cells): impacted lysosomal homeostasis
